Only some compounds are listed: those with a hit (about 1.2% of all), similar ones and a draw of the others.
TPT1 inh: Candida albicans TPT1 enzyme inhibitors, primary screen, biochemical, fluorescence polarization. tRNA 2'-phosphotransferase TPT1 (Candida albicans SC5314). recombinant caTPT1, FP RNA substrate dephosphorylation. inhibition, % at 5 µM. 300,000 compounds, 0.81% hits;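 active = inhibition above the mean of all tested compounds plus 3 SD, set per screening campaign, cut at about 24% in these data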
HNF4A DNA FP: change in binding of human HNF4A to DNA, primary screen, biochemical, fluorescence polarization, FITC-DNA; activity change, % at 10 µM; 360,000 compounds, 0.3% hits; Hepatocyte nuclear factor 4-alpha (Homo sapiens), P41235; 1 h; AID 1224865, 2016; in the data active = activity change above about 30%, passing the limit was not always enough
Rtt109 HAT inh: inhibitors of C. albicans Rtt109/Vps75 HAT, primary screen, biochemical, ThioGlo CoA-SH fluorescence, plate reader. Histone acetyltransferase RTT109 (Candida albicans (strain SC5314 / ATCC MYA-2876)), …. purified Rtt109/Vps75, 4 h. inhibition, % at 34.9 µM. 330,000 compounds, 0.16% hits. AID 540336, 2011;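 active = inhibition of at least 50% in every replicate; inconclusive = best replicate reaches 50% inhibition but some replicates fall short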
Target sequence (Q5AAJ8 whole entry, looked up): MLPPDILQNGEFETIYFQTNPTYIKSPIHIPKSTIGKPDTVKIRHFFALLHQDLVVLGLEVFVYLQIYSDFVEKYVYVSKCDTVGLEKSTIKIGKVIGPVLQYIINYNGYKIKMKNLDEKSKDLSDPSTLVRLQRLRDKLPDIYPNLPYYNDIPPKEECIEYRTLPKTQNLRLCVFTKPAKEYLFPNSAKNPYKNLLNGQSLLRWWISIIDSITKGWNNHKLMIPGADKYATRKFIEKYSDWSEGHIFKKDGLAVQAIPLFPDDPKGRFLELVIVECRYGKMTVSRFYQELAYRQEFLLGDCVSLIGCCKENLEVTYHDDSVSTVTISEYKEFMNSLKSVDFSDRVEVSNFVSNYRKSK
CSN deneddyl inh: inhibitors of CSN-mediated cullin deneddylation, primary screen, biochemical, fluorescence polarization, uHTS; COP9 signalosome complex subunit 5 (Homo sapiens), Q92905; Purified CSN, SCF-Nedd8-OG deneddylation; inhibition, % at 12.5 µM; 360,000 compounds, 0.38% hits;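 active = pattern-corrected inhibition above about 35%, with an unprinted fluorescence ratio check between 0.5 and 1.5, limit read from the data, passing the limit was not always enough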
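Test system: Human Csn5 produced in HEK293T cells | Compound: 12.5 µM single point | Times: 90 min, room temperature | Signal: Fluorescence polarization readout | Read-out basis: % inhibition of substrate cleavage by Csn5 | Controls: no-enzyme wells high, enzyme-with-substrate wells low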
TPT1 inh confirm: Candida albicans TPT1 inhibitors, confirmation, biochemical, fluorescence polarization, triplicate | shares compounds with TPT1 inh | recombinant caTPT1, RNase T1 coupled | inhibition, % at 5 µM | 2,400 compounds, 74% hits;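 active = inhibition above the primary screen limit, the mean inhibition of all tested compounds plus 3 SD, cut at about 25% in these data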
RNase T1 counter: RNase T1 inhibitors, counter-screen for TPT1 inhibitor project, biochemical, fluorescence polarization; shares compounds with TPT1 inh; RNase T1 cleavage, 1536-well; inhibition, % at 5 µM; 2,400 compounds, 83% hits;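 active = inhibition above the solvent-only control well mean plus 3 SD, limit set per screening run, cut at about 23% in these data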;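 note: inhibitors block cleavage so intact labeled substrate keeps polarization high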
Target sequence (P00651 whole entry, looked up): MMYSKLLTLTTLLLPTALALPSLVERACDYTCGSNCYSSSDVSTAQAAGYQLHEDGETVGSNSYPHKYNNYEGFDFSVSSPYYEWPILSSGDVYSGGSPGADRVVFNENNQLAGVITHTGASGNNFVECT
Large screens that a line does not name were inactive (follow-up assays come after a bar, where shown).

Cc1ccc2c(c1C)OC(=O)CC2c1ccccc1 (centres undefined)	none
O=C(O)Cc1sc(Nc2ccccc2)nc1-c1cccs1	TPT1 inh 42, HNF4A DNA FP 45, CSN deneddyl inh 51 | TPT1 inh confirm 36 | RNase T1 counter 46
COc1ccc(C2C(C#N)=C(N)OC(C(C)(C)C)=C2C#N)cc1OC (centres undefined)	none
COc1ccc(NC2=Nc3cccc4cccc2c34)cc1OC	TPT1 inh 33 | TPT1 inh confirm 31 | RNase T1 counter 40
CN1C(=O)/C(=C/c2ccc(OCc3cccc(F)c3)cc2)NC1=S	none
COc1cc(C(=O)N2C[C@H]3CON(C)[C@H]3C[C@H]2c2ccc(N3CCCCC3)cc2)cc(OC)c1OC	none (no result: TPT1 inh, Rtt109 HAT inh)
O=S(=O)(Nc1ccc(C(F)(F)F)cn1)c1ccccc1	none
CCN(CCO)c1ccc(N=Nc2cc(C)[nH]n2)cc1	TPT1 inh 25, HNF4A DNA FP 47 | TPT1 inh confirm 34 | RNase T1 counter 42
CCN1/C(=C/c2ccc3cc(C)ccc3[n+]2CC)Sc2ccc3sccc3c21	TPT1 inh 33, CSN deneddyl inh 162 | TPT1 inh confirm 63 | RNase T1 counter 66
COc1ccccc1N(C(=O)c1ccco1)C(C(=O)NC1CCCC1)c1ccc(N2CCOCC2)cc1 (centres undefined)	none
CCCCCCc1cc2cc(-c3nnc(-c4cc(OC)c(OC)c(OC)c4)o3)c(=O)oc2cc1O	TPT1 inh 118 (no result: HNF4A DNA FP, Rtt109 HAT inh, CSN deneddyl inh) | TPT1 inh confirm 130 | RNase T1 counter 121
CN1CCN(C(=O)c2ccc(N3CCCC3=O)cc2)CC1	none
CCOC(=O)c1cc(-c2ccco2)nn1-c1ccc(C)cc1	none
COc1cc(/C=N/NC(=O)CC#N)cc(Br)c1O	TPT1 inh 27 | TPT1 inh confirm inactive | RNase T1 counter inactive
Cc1ccc(-c2ccc(C3C(C#N)=C(N)Oc4n[nH]c(C)c43)o2)cc1 (centres undefined)	TPT1 inh 35 | TPT1 inh confirm inactive | RNase T1 counter inactive
N#Cc1c(Sc2ncc(C(F)(F)F)cc2Cl)nsc1C/C=N\OCc1c(F)cccc1Cl	TPT1 inh 36 | TPT1 inh confirm inactive | RNase T1 counter 33
CN(C)c1ccc(C(=O)c2ccccc2)cc1	TPT1 inh 48 | TPT1 inh confirm inactive | RNase T1 counter inactive
O=C1C(=Cc2ccc(Br)o2)C(=O)c2ccccc21	TPT1 inh 26 | TPT1 inh confirm 26 | RNase T1 counter 28
Nc1ncnc2c1ncn2[C@@H]1O[C@H](C(=O)N[C@H]2c3ccccc3C[C@H]2OC=O)[C@@H](O)[C@H]1O	none (no result: TPT1 inh, Rtt109 HAT inh)
COC(=O)C(C)(C)c1cccnc1C#N	none (no result: TPT1 inh)
CCCCCCc1cc2cc(-c3nnc(-c4ccccc4O)o3)c(=O)oc2cc1O	TPT1 inh 121 | TPT1 inh confirm 114 | RNase T1 counter 113
COc1ccc(CN2C(=O)Cc3c2nc(N)c2c(N)nc(N4CCCCC4)c(C#N)c32)cc1	TPT1 inh 31 (no result: HNF4A DNA FP, Rtt109 HAT inh, CSN deneddyl inh) | TPT1 inh confirm 58 | RNase T1 counter 68
C/C(=N\Nc1ccc([N+](=O)[O-])cc1)c1ccc(O)cc1	TPT1 inh 94, HNF4A DNA FP 51 | TPT1 inh confirm 91 | RNase T1 counter 100
Cc1nc2ccc(S(=O)(=O)N3CCCCC3)cc2s1	none
CCN(C(=O)c1ccccc1)c1ccc([N+](=O)[O-])cc1	none
CCOc1cc(/C=C2\SC(N)=NC2=O)ccc1O	none
CCOc1cc2c(C#N)c(N3CCCCC3)nc(N)c2c(N)n1	TPT1 inh 50 | TPT1 inh confirm 49 | RNase T1 counter 58
CCSc1ccc([C@@H]2[C@H]3C(=O)N(CC)C(=O)[C@H]3[C@]3(C(=O)OC)CCCCN23)cc1	TPT1 inh 24 | TPT1 inh confirm 39 | RNase T1 counter 49
O=C1[C@@H](Oc2ccccc2)[C@@H](c2cnc3ccccc3c2)N1c1ccccc1	none (no result: TPT1 inh)
CN(C=O)c1cc([N+](=O)[O-])ccc1OCc1ccccc1	none (no result: TPT1 inh)
COc1cccc(Nc2n[nH]c(=S)s2)c1	none
CC(NS(=O)(=O)c1ccc([N+](=O)[O-])cc1)C(c1cccs1)N1CCOCC1 (centres undefined)	TPT1 inh 36 | TPT1 inh confirm inactive | RNase T1 counter inactive
Cc1nc2ccccc2c(=O)n1/N=C/c1c(O)ccc2ccccc12	TPT1 inh 39 (no result: Rtt109 HAT inh) | TPT1 inh confirm inactive | RNase T1 counter inactive
COc1ccc(C(=O)c2sc3nc(-c4ccccc4)ccc3c2N)cc1	TPT1 inh 82 | TPT1 inh confirm 85 | RNase T1 counter 92
O=[N+]([O-])c1cccc(/C=C/c2nc(C=Nc3ccc4ccccc4c3)c(O)o2)c1	TPT1 inh 33 | TPT1 inh confirm inactive | RNase T1 counter 28
CC(=O)Nc1ccc(N=Cc2c(O)c(C(=O)Nc3ccccc3)cc3ccccc23)cc1	TPT1 inh 121 (no result: HNF4A DNA FP, Rtt109 HAT inh, CSN deneddyl inh) | TPT1 inh confirm 109 | RNase T1 counter 107
CC1(C)CC(=O)C(C2=NC3(CCCCCC3)Cc3ccccc32)=C(O)C1	TPT1 inh 28 | TPT1 inh confirm inactive | RNase T1 counter inactive
Cc1c(-c2ccc(O)cc2)nc2nc(-c3ccccc3)c(-c3ccccc3)nn12	TPT1 inh 27 (no result: HNF4A DNA FP, Rtt109 HAT inh, CSN deneddyl inh) | TPT1 inh confirm 49 | RNase T1 counter 67
O=C(N/N=C/c1ccc(F)cc1)c1cc(-c2ccc3c(c2)OCO3)n[nH]1	none
CCN(CC)CCNc1nc(-c2cccs2)c(CC(=O)O)s1	TPT1 inh 29 | TPT1 inh confirm inactive | RNase T1 counter inactive
NC(=O)c1cc([N+](=O)[O-])ccc1NCc1cccc2ccccc12	none
CCCN(CC(=O)Nc1ccccc1C)C(=O)CSc1ccccc1C	none (no result: TPT1 inh)
CCN(CC)C(=O)[C@H]1CC(CC(=O)NCc2ccc(OC)c(OC)c2)C(=O)N2CCc3c([nH]c4ccc(OC)cc34)[C@]12C (some centres undefined)	none (no result: TPT1 inh)
O=[N+]([O-])c1ccc(NN=CC2CCCCCC2)c([N+](=O)[O-])c1	none (no result: TPT1 inh, Rtt109 HAT inh)
O=C(Nc1nccs1)c1ccc(-c2ccc([N+](=O)[O-])cc2)o1	TPT1 inh 37 | TPT1 inh confirm 34 | RNase T1 counter 48
COCCCNC(=O)CSc1ccsc1[N+](=O)[O-]	none (no result: Rtt109 HAT inh)
COc1cc(=O)[nH]c(SC(C)C(=O)Nc2cc(C)on2)n1 (centres undefined)	none

Assay outcomes: PubChem, several laboratories
